Assay results published in ChEMBL document CHEMBL1148420, “Identification and synthesis of [1,2,4]triazolo[3,4-a]phthalazine derivatives as high-affinity ligands to the alpha 2 delta-1 subunit of voltage gated calcium channel” (Bioorg Med Chem Lett, 2004).

Key:
[1] = target: T1, Voltage-dependent calcium channel subunit alpha-2/delta-1 (Homo sapiens, UniProt P54289); assay: Binding affinity against alpha2 delta-1 subunit of voltage-gated calcium channel in human.
Summary of the method: (§1)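 [3H]gabapentin displacement binding on A710 membranes (HEK 293 cells stably transfected with human α1B, β3a and α2δ-1b subunits), following a literature method.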

[2] = target: T1, Voltage-dependent calcium channel subunit alpha-2/delta-1; assay: Binding affinity against alpha-2 delta-1 subunit of voltage gated subunit of Ca+2 channel in human; summary of the method: as §1

T1 sequence (P54289 25-956 limits assumed): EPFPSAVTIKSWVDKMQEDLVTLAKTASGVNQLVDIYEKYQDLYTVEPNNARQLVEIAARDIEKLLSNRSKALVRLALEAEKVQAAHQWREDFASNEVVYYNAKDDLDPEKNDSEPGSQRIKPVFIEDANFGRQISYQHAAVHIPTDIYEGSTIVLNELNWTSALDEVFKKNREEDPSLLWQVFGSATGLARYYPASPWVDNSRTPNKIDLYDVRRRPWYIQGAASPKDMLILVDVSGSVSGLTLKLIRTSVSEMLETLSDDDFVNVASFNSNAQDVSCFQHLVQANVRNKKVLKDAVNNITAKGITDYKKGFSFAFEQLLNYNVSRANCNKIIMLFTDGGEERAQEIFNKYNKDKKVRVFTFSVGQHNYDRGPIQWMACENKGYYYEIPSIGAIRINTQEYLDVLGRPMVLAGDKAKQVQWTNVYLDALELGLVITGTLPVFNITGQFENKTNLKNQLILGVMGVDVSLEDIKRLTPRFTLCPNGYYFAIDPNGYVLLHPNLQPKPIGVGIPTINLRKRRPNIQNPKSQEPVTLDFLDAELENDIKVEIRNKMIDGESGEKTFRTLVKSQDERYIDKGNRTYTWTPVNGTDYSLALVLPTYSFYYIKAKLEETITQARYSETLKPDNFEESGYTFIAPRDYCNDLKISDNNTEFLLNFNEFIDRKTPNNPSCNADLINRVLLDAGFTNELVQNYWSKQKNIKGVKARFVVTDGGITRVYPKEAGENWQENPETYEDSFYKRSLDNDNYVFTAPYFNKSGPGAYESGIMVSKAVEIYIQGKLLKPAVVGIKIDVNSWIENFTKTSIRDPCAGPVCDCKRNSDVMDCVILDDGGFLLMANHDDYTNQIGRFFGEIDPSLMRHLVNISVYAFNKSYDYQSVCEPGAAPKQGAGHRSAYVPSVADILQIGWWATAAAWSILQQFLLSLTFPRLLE
T1 sequence (P54289 957-1103 limits assumed): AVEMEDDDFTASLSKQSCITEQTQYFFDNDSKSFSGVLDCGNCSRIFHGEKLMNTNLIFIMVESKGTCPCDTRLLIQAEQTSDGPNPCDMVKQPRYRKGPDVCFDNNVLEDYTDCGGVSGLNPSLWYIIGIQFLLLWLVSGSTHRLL

Row | IC50 [1] [µM] | IC50 [2] [µM] | SMILES
1 | 1.37 |  | CC(Cc1ccccc1)NCc1cccc(COc2nn3c(C(F)(F)F)nnc3c3ccccc23)n1 (racemic)
2 |  | 0.829 | COc1ccc(CCNCc2cccc(COc3nn4c(C(F)(F)F)nnc4c4ccccc34)n2)cc1
3 | 0.03 |  | C[C@H](NCCc1ccccc1)c1cccc(COc2nn3c(C(F)(F)F)nnc3c3ccccc23)n1
4 | 10 |  | C[C@@H](NCCc1ccccc1)c1cccc(COc2nn3c(C(F)(F)F)nnc3c3ccccc23)n1
5 |  | 0.072 | FC(F)(F)c1nnc2c3ccccc3c(OCc3cccc(CNCCc4ccccc4)n3)nn12
6 | 0.174 |  | CC(C)C(NCCc1ccccc1)c1cccc(COc2nn3c(C(F)(F)F)nnc3c3ccccc23)n1 (racemic)
7 |  | 0.22 | Cc1cc(-c2nnc3c4ccccc4c(OCc4cccc(CNCCc5ccccc5)n4)nn23)no1
8 | 0.161 |  | Fc1cccc(CCNCc2cccc(COc3nn4c(C(F)(F)F)nnc4c4ccccc34)n2)c1
9 | 0.183 |  | CCC(NCCc1ccccc1)c1cccc(COc2nn3c(C(F)(F)F)nnc3c3ccccc23)n1 (racemic)
10 | 0.015 |  | Cc1cccc(CCNCc2cccc(COc3nn4c(C(F)(F)F)nnc4c4ccccc34)n2)c1
11 | 0.229 |  | FC(F)(F)c1nnc2c3ccccc3c(OCc3cccc(CNC4C[C@H]4c4ccccc4)n3)nn12 (mixture of isomers)
12 |  | 0.272 | c1ccc(CCNCc2cccc(COc3nn4c(C5CC5)nnc4c4ccccc34)n2)cc1
13 |  | 0.23 | c1ccc(CCNCc2cccc(COc3nn4cnnc4c4ccccc34)n2)cc1
14 |  | 0.195 | c1ccc(CCNCc2cccc(COc3nn4c(-c5ccccc5)nnc4c4ccccc34)n2)cc1
15 |  | 0.291 | Fc1ccccc1CCNCc1cccc(COc2nn3c(C(F)(F)F)nnc3c3ccccc23)n1
16 |  | 0.145 | c1ccc(CCNCc2cccc(COc3nn4c(C5CCCCC5)nnc4c4ccccc34)n2)cc1
17 | 0.198 |  | CC(CNCc1cccc(COc2nn3c(C(F)(F)F)nnc3c3ccccc23)n1)c1ccccc1 (racemic)

Row | IC50 [1] [µM] | IC50 [2] [µM] | SMILES
18 | 10 |  | CN(CCc1ccccc1)Cc1cccc(COc2nn3c(C(F)(F)F)nnc3c3ccccc23)n1
19 |  | 0.145 | Cc1nnc2c3ccccc3c(OCc3cccc(CNCCc4ccccc4)n3)nn12
20 | 0.448 |  | Cc1ccccc1CCNCc1cccc(COc2nn3c(C(F)(F)F)nnc3c3ccccc23)n1
21 | 0.26 |  | Cc1ccc(CCNCc2cccc(COc3nn4c(C(F)(F)F)nnc4c4ccccc34)n2)cc1
22 |  | 0.116 | COc1cccc(CCNCc2cccc(COc3nn4c(C(F)(F)F)nnc4c4ccccc34)n2)c1
23 | 0.63 |  | Fc1ccc(CCNCc2cccc(COc3nn4c(C(F)(F)F)nnc4c4ccccc34)n2)cc1
24 |  | 0.194 | CSc1nnc2c3ccccc3c(OCc3cccc(CNCCc4ccccc4)n3)nn12
25 | 0.036 |  | CC(NCCc1ccccc1)c1cccc(COc2nn3c(C(F)(F)F)nnc3c3ccccc23)n1 (racemic)
26 | 0.029 |  | Cc1cccc(CCNC(C)c2cccc(COc3nn4c(C(F)(F)F)nnc4c4ccccc34)n2)c1 (racemic)
27 | 10 |  | CC(C)(Cc1ccccc1)NCc1cccc(COc2nn3c(C(F)(F)F)nnc3c3ccccc23)n1
28 |  | 0.342 | CC(C)c1nnc2c3ccccc3c(OCc3cccc(CNCCc4ccccc4)n3)nn12
29 |  | 0.131 | COCc1nnc2c3ccccc3c(OCc3cccc(CNCCc4ccccc4)n3)nn12
30 |  | 0.241 | CCc1nnc2c3ccccc3c(OCc3cccc(CNCCc4ccccc4)n3)nn12
31 | 0.7 |  | C[C@@H](Cc1ccccc1)NCc1cccc(COc2nn3c(C(F)(F)F)nnc3c3ccccc23)n1
32 | 0.03 |  | [3H]c1cccc(CCN[C@@H](C)c2cccc(COc3nn4c(C(F)(F)F)nnc4c4ccccc34)n2)c1
33 | 0.028 |  | C[C@H](NCCc1cccc(Br)c1)c1cccc(COc2nn3c(C(F)(F)F)nnc3c3ccccc23)n1
